Compounds with a hit are over-represented: about 2.4% of the library has one in this group of screens.
NPY Y1 blocker – NPY-Y1 (human) receptor antagonism; P25929; HEK293-CNG Y1 cells, membrane potential fluorescence; NPY at EC95, then isoproterenol; inhibition, % at 3.6 µM; actives 1% (n = 200,000);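 active = inhibition above the campaign mean inhibition of all tested compounds plus 3 SD, cut at about 20% in these data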
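Benchmarks – high control isoproterenol alone, low control NPY with isoproterenol · Material – HEK293 Y1/CNG channel cell line · Times – dye 3 h, compound 60 min room temperature, stimulation 45 min · Probe or stimulus – NPY (25 nM), isoproterenol (1 µM), Ro 20-1724 (25 µM) · Evaluation – % inhibition of NPY effect · Signal – fluorescence, membrane potential probe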
S1P4 antagonist – blocks the human S1P4 receptor; actives 0.26% (n = 220,000); O95977; S1P4-expressing cells, antagonist mode, reporter read-out; AID 1510; inhibition, % at 4.98 µM; in the data active = inhibition above about 29%
NPY-Y2 antag – antagonists of human neuropeptide Y receptor Y2 | P49146 | NPY-Y2 expressing cells, antagonist mode | inhibition, % at 2.7 µM | actives 0.99% (n = 140,000) | AID 793; in the data active = inhibition above about 17%
NPY1 pot ag – human NPY-Y1 potentiation or agonism, primary screen | activation, % at 3.6 µM | actives 0.37% (n = 220,000) | NPY-Y1 expressing cells, potentiator/agonist activation; in the data active = activation above about 33%, passing the limit was not always enough;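 note: cells stimulated with NPY at EC10 then isoproterenol at EC100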
S1P4 agonist – human S1P4 receptor agonism. O95977. S1P4-expressing cell line, agonist reporter assay. activation, % at 4.98 µM. actives 0.35% (n = 220,000). AID 1509; in the data active = activation above about 11%
NPY-Y2 PAM-ag – potentiators or agonists of human neuropeptide Y receptor Y2; P49146; cells expressing NPY-Y2, potentiator/agonist read-out; activation, % at 3.6 µM; AID 1359; actives 0.45% (n = 220,000); in the data active = activation above about 27%;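 note: cells stimulated with NPY near EC25 plus isoproterenol at EC100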
S1P4 antag cf – confirmation of human S1P4 receptor antagonists. shares compounds with S1P4 antagonist. S1P4-expressing cell line, antagonist mode, reporter read-out. inhibition, % at 4.98 µM. actives 71% (n = 520); in the data active = inhibition above about 30%
S1P1 antag – human S1P1 antagonism as S1P4 antagonist counter-screen; shares compounds with S1P4 antagonist; cell-based S1P1 antagonist counterscreen, inhibition; inhibition, % at 4.98 µM; actives 37% (n = 520); AID 1564; in the data active = inhibition above about 40%;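 note: receptor stimulated with S1P near its EC80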
Target sequence (P21453 whole entry, looked up): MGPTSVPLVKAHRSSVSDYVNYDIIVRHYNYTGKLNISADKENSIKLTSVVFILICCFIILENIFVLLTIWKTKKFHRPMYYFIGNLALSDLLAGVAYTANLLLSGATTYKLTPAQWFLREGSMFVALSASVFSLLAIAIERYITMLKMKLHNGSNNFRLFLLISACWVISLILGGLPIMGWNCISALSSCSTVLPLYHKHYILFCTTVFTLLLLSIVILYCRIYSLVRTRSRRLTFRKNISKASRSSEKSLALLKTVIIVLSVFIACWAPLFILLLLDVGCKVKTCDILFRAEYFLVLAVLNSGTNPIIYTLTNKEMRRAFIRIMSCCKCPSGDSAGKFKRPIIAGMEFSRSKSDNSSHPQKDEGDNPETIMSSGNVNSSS
Numbers stand for hits; . = inactive; / = no result given.

SMILES	NPY Y1 blocker	S1P4 antagonist	NPY-Y2 antag	NPY1 pot ag	S1P4 agonist	NPY-Y2 PAM-ag	S1P4 antag cf	S1P1 antag
COC(=O)CNC(=O)CSc1nnc(C)c(=O)[nH]1	.	.	.	.	.	.	/	/
CCOC(=O)N1CCN(Cc2nc(-c3ccc(OC)cc3)no2)CC1	.	.	.	.	.	.	/	/
O=C(NC1=C(Nc2ccc(Cl)cc2)C(=O)c2ccccc2C1=O)c1ccccc1	.	.	.	.	.	.	/	/
Cc1ccc(CN2CCN(C(=O)c3ccncc3)CC2)cc1	.	.	/	.	.	.	/	/
CCOC(=O)C(C)(C)N(Cc1ccc(C)cc1)S(=O)(=O)c1ccc(Cl)c([N+](=O)[O-])c1	.	43	.	76	.	51	80	.
OCCCCc1nccc2c1[nH]c1ccccc12	/	.	/	.	.	.	/	/
Cc1noc(/C=C/c2nn(C)cc2Cl)c1[N+](=O)[O-]	/	34	/	.	.	.	59	.
CN(C(=O)COC(=O)c1nc(Cl)c(Cl)c(Cl)c1Cl)C1CCS(=O)(=O)C1 (configuration not stated)	.	40	/	.	.	.	74	.
Cc1ccccc1NC(=O)N1CCc2ccccc2C1	.	32	/	.	.	.	80	.
Nc1nonc1NC(=O)NN=C1CCCCC1	.	.	.	.	.	.	/	/
COc1ccc(CNC(=O)c2c(C)oc3c2C(=O)c2ccccc2C3=O)cc1	.	.	.	.	.	.	/	/
O=C(/C=C/c1c(F)cccc1Cl)c1ccc(O)cc1	/	42	/	.	.	.	62	.
COC(=O)c1scc2c(=O)cc(C(F)(F)F)[nH]c12	/	34.5	/	.	.	.	68.8	51.5
CCC(=O)N1CCN(c2ccc(NC(=O)c3ccc([N+](=O)[O-])o3)cc2Cl)CC1	.	56	/	.	.	.	113	44
CCNc1nc(NC(C)(C)C)nc(N2CCCCC2)n1	.	44	/	50	.	30	92	.
Fc1cccc(NC(=S)NCCc2ccccc2)c1	.	.	.	.	.	.	/	/
O=C(C1=C[C@@H](C2CC2)C[C@@H](OCCCCO)O1)N1CCN(Cc2ccccc2)CC1	.	.	/	.	.	.	/	/
Cc1ccccc1OCCN1C(=O)NC2(CCc3ccccc32)C1=O (configuration not stated)	.	36	.	.	.	.	.	.
Cc1cc(C)c(O)c(N)c1	.	.	/	.	.	.	/	/
CC(C)c1ccc(CNc2c([N+](=O)[O-])c(=O)oc3ccccc23)cc1	.	32	/	.	.	.	.	.
O=C(Cc1ccccc1)NN1C(=O)/C(=C/c2ccccc2C(=O)O)SC1=S	.	.	/	.	.	.	/	/
COc1ccccc1OCC(=O)NNC(=O)C(=O)N1CCCC1	.	.	.	.	.	.	/	/
COc1cc(NC(=O)c2cc(CC(C)C)on2)c(OC)cc1Cl	.	33	.	.	.	.	.	.
O=C(CC(SCCO)c1ccc2c(c1)OCO2)c1cccs1 (configuration not stated)	.	36.5	.	.	.	.	.	.
O=C(N/C(=C\c1ccc(Br)cc1)C(=O)N1CCCC1)c1cccs1	.	.	/	.	.	.	/	/
SMILES	NPY Y1 blocker	S1P4 antagonist	NPY-Y2 antag	NPY1 pot ag	S1P4 agonist	NPY-Y2 PAM-ag	S1P4 antag cf	S1P1 antag
Cc1cc(NC(=O)c2ccccc2-c2ccccc2)ccc1Br	.	37.0	.	.	.	.	31.6	.
Cc1nn(C)c(C)c1N1C(=O)c2cccc3c(Br)ccc(c23)C1=O	.	44	.	.	.	.	89	85
Nc1ccc(C2CCCc3nonc32)c2nonc12 (configuration not stated)	.	43	.	.	.	.	.	.
CCCc1cnc(NCCNCC(O)COc2ccc(Cl)c(Cl)c2)nc1 (configuration not stated)	/	31	/	.	.	.	.	64
COc1ccc(C(=O)NC2CCCCCC2)cc1S(=O)(=O)N1CCCC1	.	.	/	.	.	.	/	/
O=c1ccsn1Cc1ccccc1	.	33	.	.	.	.	36	.
O=C(Nc1cccc(NC(=O)c2cccs2)c1)c1ccc([N+](=O)[O-])o1	/	56	/	.	.	.	66	62
COc1ccc(N2C(=O)CC(N3CCN(S(=O)(=O)c4ccc(Cl)cc4)CC3)C2=O)cc1 (configuration not stated)	.	30	/	.	.	.	.	.
O=[N+]([O-])c1cccc2c(N3CCCC3)ccnc12	.	.	/	.	.	.	/	/
CCOC(=O)/C(=C\c1ccc(OC(F)F)cc1)C1=Nn2c(nnc2-c2ccc(Cl)cc2)SC1	.	31	.	.	.	.	119	87
Cc1ccc2oc(=O)n(CCCOc3ccccc3)c2c1	.	34	.	.	.	.	.	.
C#CCN1C(=O)S/C(=C/C=C/c2ccc(N(C)C)cc2)C1=O	.	.	.	.	.	.	/	/
CCN(C(=O)[C@@H]1CCCN1C(=O)c1cccs1)c1nc2cc(Cl)ccc2s1	.	.	.	.	.	.	/	/
Cn1cccc1C(=O)C(=O)Nc1ccc(Cl)cc1	.	.	.	.	.	.	/	/
COc1ccc(CNC(=O)c2noc(C)c2[N+](=O)[O-])cc1	.	.	/	.	.	.	/	/
Cc1oc2c(c1C(=O)NCc1cccnc1)C(=O)c1ccccc1C2=O	.	90	/	.	.	.	116	107
N/C(Cc1ccc(Cl)cc1)=N\OC(=O)Cc1ccc([N+](=O)[O-])cc1	.	.	.	.	.	.	/	/
Cc1ccc(NC(=O)CS(=O)CC(=O)Nc2ccc(N3CCOCC3)cc2)cc1Cl (configuration not stated)	.	30	.	.	.	.	.	.
CS(=O)(=O)c1ncc(Cl)c(C(=O)Nc2ccc3ccccc3c2)n1	.	41	/	.	.	.	119	54
NC(=O)CN(c1ccc(Cl)cc1)S(=O)(=O)c1ccccc1	.	.	.	.	.	.	/	/
CCOC(=O)C(=CNc1cc(C(F)(F)F)ccc1N1CCOCC1)C(=O)OCC	/	.	/	.	.	.	/	/
N#CCCCN1C(=O)C(=C(C#N)C#N)c2ccccc21	.	.	/	.	.	.	/	/
Cc1ccsc1C(=O)N1CCCC(CCC(=O)N2CCN(c3ccccn3)CC2)C1 (configuration not stated)	.	.	/	.	.	.	/	/
O=C(Cn1ncc(Cl)c(Cl)c1=O)N1CCc2ccccc21	.	79	/	.	.	.	118	94
COc1ccc(/C=C/C(=O)OCC(=O)NCCC2=CCCCC2)cc1S(=O)(=O)N1CCOCC1	.	.	/	.	.	.	/	/
Cc1ccc(S(=O)(=O)Nc2cccc3cccnc23)cc1	.	42	.	.	.	.	110	98
c1ccc(-c2csc3ncnc(NCCN4CCOCC4)c23)cc1	.	.	.	.	.	.	/	/
